The subject of assay [1] is Rattus norvegicus. Kind of assay: Effect on intestinal calcium transport in weanling Sprague-Dawley rat assessed as increase in ratio of serosal to mucosal calcium level at 780 pmol/day administered as 4 consecutive daily doses measured 24 hrs after last dose relative to control. In kind it is functional. In a few lines: (§1)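 Same rats, on 0.47% Ca diet for 1 week, then 0.02% Ca for 2 weeks. Four intraperitoneal doses about 24 h apart were given during the last week. 24 h after the final dose, the first 10 cm of intestine was taken for calcium transport measurement by the everted gut sac method.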

For assay [2], the target named is T1, Vitamin D3 receptor (Rattus norvegicus) (UniProt P13053).
T1 sequence (whole entry): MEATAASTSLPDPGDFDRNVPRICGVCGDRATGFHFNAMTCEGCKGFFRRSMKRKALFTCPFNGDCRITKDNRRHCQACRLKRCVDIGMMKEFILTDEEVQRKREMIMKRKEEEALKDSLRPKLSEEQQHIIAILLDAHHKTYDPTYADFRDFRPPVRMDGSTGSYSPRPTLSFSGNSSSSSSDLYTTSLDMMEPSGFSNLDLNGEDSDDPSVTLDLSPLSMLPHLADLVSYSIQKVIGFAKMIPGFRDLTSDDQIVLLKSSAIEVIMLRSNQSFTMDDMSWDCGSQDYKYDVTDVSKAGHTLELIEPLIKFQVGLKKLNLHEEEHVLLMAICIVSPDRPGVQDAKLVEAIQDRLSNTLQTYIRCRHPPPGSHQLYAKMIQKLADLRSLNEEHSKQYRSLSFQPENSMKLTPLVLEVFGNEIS
Kind of assay: Induction of VDR transcriptional activity assessed as activation of 24-hydroxylase gene expression in rat ROS 17/2.8 cells after 16 hrs by luciferase reprter assay. In kind it is cell-based. In a few lines: (§2)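 Rat osteosarcoma cells stably transfected with a 24-hydroxylase gene reporter plasmid; luciferase activity read across a dose range. ED50 is the concentration raising luciferase activity by 50%, taken from dose–response curves. Ratio line reports 1α,25-(OH)2D3 ED50 divided by analogue ED50.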

For assay [3], the system named is Rattus norvegicus. Kind of assay: Effect on bone calcium mobilization in weanling Sprague-Dawley rat assessed as serum calcium level at 87 pmol/day administered as 4 consecutive daily doses measured 24 hrs after last dose relative to control. In kind it is functional. In a few lines: (§3)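 Rats switched to a 0.47% Ca diet for 1 week, then 0.02% Ca diet for 2 weeks. Dosing started in the final week on the 0.02% Ca diet: four consecutive intraperitoneal doses about 24 h apart. Blood taken from the severed neck 24 h after the last dose. Serum calcium measured as the index of bone calcium mobilization.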

The test system of assay [4] is Rattus norvegicus. Kind of assay: Effect on intestinal calcium transport in weanling Sprague-Dawley rat assessed as increase in ratio of serosal to mucosal calcium level at 87 pmol/day administered as 4 consecutive daily doses measured 24 hrs after last dose relative to control. In kind it is functional. The essentials:
as §1

Assay [5] has as its system Rattus norvegicus. Kind of assay: Effect on bone calcium mobilization in weanling Sprague-Dawley rat assessed as serum calcium level at 780 pmol/day administered as 4 consecutive daily doses measured 24 hrs after last dose relative to control. Format: functional. The essentials: as §3
For assay [6], the target named is T1, Vitamin D3 receptor (Rattus norvegicus). Kind of assay: Ratio of 1alpha,25-dihydroxyvitamin D3 Ki to compound Ki for full length recombinant rat vitamin D receptor by scintillation counting analysis. The essentials: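 Competitive binding against radiolabeled 1α,25-(OH)2D3 at 1 nM, with Kd of 0.2 nM used in Ki derivation from dose–response curves. Duplicate runs on two separate occasions. Reported as the average ratio of 1α,25-(OH)2D3 Ki to analogue Ki.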

Assay [7] concerns Rattus norvegicus. Kind of assay: Effect on bone calcium mobilization in weanling Sprague-Dawley rat assessed as serum calcium level at 7020 pmol/day administered as 4 consecutive daily doses measured 24 hrs after last dose relative to control. Format: functional. In a few lines: as §3
In assay [8] the test system is HL-60. Kind of assay: Ratio of 1alpha,25-dihydroxyvitamin D3 ED50 to compound ED50 for induction of human HL60 promyelocytes differentiation to monocytes after 4 days by NBT reduction assay. Format: functional. In a few lines:
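HL-60 promyelocyte-to-monocyte differentiation scored as percentage of cells reducing nitro blue tetrazolium. Run in duplicate, repeated twice. ED50, the concentration giving 50% maturation, taken from dose–response curves; expressed as the average ratio of 1α,25-(OH)2D3 ED50 to analogue ED50.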

The target of assay [9] is T1, Vitamin D3 receptor (Rattus norvegicus). Kind of assay: Ratio of 1alpha,25-dihydroxyvitamin D3 ED50 to compound ED50 for VDR-mediated 24-hydroxylase gene expression in rat ROS 17/2.8 cells after 16 hrs by luciferase reprter assay. Format: cell-based. The essentials:
as §2

For assay [10], the system named is Rattus norvegicus. Kind of assay: Effect on bone calcium mobilization in weanling Sprague-Dawley rat assessed as serum calcium level at 32 pmol/day administered as 4 consecutive daily doses measured 24 hrs after last dose relative to control. Format: functional. In a few lines:
as §3

The test system of assay [11] is Rattus norvegicus. Kind of assay: Effect on intestinal calcium transport in weanling Sprague-Dawley rat assessed as increase in ratio of serosal to mucosal calcium level at 32 pmol/day administered as 4 consecutive daily doses measured 24 hrs after last dose relative to control. In kind it is functional. The essentials: as §1
The subject of assay [12] is Rattus norvegicus. Kind of assay: Effect on intestinal calcium transport in weanling Sprague-Dawley rat assessed as increase in ratio of serosal to mucosal calcium level at 7020 pmol/day administered as 4 consecutive daily doses measured 24 hrs after last dose relative to control. In kind it is functional. In a few lines:
as §1

In assay [13] the test system is Rattus norvegicus. Kind of assay: Effect on bone calcium mobilization in weanling Sprague-Dawley rat assessed as serum calcium level at 260 pmol/day administered as 4 consecutive daily doses measured 24 hrs after last dose relative to control. In kind it is functional. The essentials:
as §3

The test system of assay [14] is Rattus norvegicus. Kind of assay: Effect on intestinal calcium transport in weanling Sprague-Dawley rat assessed as increase in ratio of serosal to mucosal calcium level at 260 pmol/day administered as 4 consecutive daily doses measured 24 hrs after last dose relative to control. Format: functional. In a few lines:
as §1

The subject of assay [15] is Rattus norvegicus. Kind of assay: Effect on bone calcium mobilization in weanling Sprague-Dawley rat assessed as serum calcium level at 2340 pmol/day administered as 4 consecutive daily doses measured 24 hrs after last dose relative to control. In kind it is functional. In a few lines: as §3
The test system of assay [16] is Rattus norvegicus. Kind of assay: Effect on intestinal calcium transport in weanling Sprague-Dawley rat assessed as increase in ratio of serosal to mucosal calcium level at 2340 pmol/day administered as 4 consecutive daily doses measured 24 hrs after last dose relative to control. Format: functional. The essentials: as §1
Assay [17] concerns Rattus norvegicus. Kind of assay: Effect on bone calcium mobilization in weanling Sprague-Dawley rat assessed as serum calcium level at 16 pmol/day administered as 4 consecutive daily doses measured 24 hrs after last dose relative to control. In kind it is functional. The essentials:
as §3

Assay [18] relates to Rattus norvegicus. Kind of assay: Effect on intestinal calcium transport in weanling Sprague-Dawley rat assessed as increase in ratio of serosal to mucosal calcium level at 16 pmol/day administered as 4 consecutive daily doses measured 24 hrs after last dose relative to control. In kind it is functional. The essentials:
as §1

Structures are written as SMILES. The source made the active and inactive calls. The calls are words filed in the database; no cut-off is given here.

With `C=C1/C(=C\C=C2/CCC[C@]3(C)[C@@H]([C@H](C)CCCC(C)(C)O)CC[C@@H]23)C[C@@H](O)C[C@@H]1O` [CALCITRIOL], the Ratio was 1.9 in [1] and 3.1 in assay [4]. Further, the outcome in assay [2] was Active. Besides, the Activity in assay [3] is 0.3 mg/dL; in [5] it was 2.1 mg/dL.

On to `C=C1/C(=C\C=C2/CCC[C@]3(C)[C@@H]([C@@H](C)CCCC(C)C)CC[C@@H]23)C[C@@H](O)C(=C)[C@@H]1O`, for which the Ratio Ki in [6] amounted to 0.01. The Activity was 4.8 mg/dL in assay [7], “Dose-dependent effect” in assay [2], 0.4 mg/dL in assay [3] and 3.3 mg/dL in [5]. Also, the “Ratio ED50” value was found to be 0.7 in [8] and 0.07 in assay [9].

Consider `C=C1/C(=C\C=C2/CCC[C@]3(C)[C@@H]([C@H](C)CCCC(C)(C)O)CC[C@@H]23)C[C@@H](O)C(=C)[C@@H]1O`, for which the Activity in [10] worked out at 1.4 mg/dL; in [7] it was 7.3 mg/dL; in assay [3], 2.2 mg/dL; in assay [5], 5 mg/dL. Moreover, the Ratio Ki in assay [6] worked out at 1.4. Moreover, the Ratio in assay [1] is listed as 5.2; in [11], 2.4; in assay [4], 5.1; in assay [12], 9.2. The “Ratio ED50” value is 0.7 in [8] and 1 in [9].

As to `C=C1[C@H](O)CC(=C/C=C2\CCC[C@]3(C)[C@@H]([C@@H](C)CCCC(C)(C)O)CC[C@@H]23)C[C@H]1O` [DP001], the Ratio Ki in assay [6] was 1. Further, the “Ratio ED50” value in [8] turned out to be 25; in assay [9], 29.

For `C=C1/C(=C\C=C2/CCC[C@]3(C)[C@@H]([C@H](C)CCCC(C)C)CC[C@@H]23)C[C@@H](O)C(=C)[C@@H]1O`, in assay [6], the Ratio Ki is 0.01. The Ratio in assay [1] was determined as 5.8; in [4], 4.6; in [12], 6. The Activity in [7] was 6 mg/dL; in assay [2] it was “Dose-dependent effect”; in assay [3], 0.9 mg/dL; in [5], 3.8 mg/dL. Besides, the “Ratio ED50” value in assay [8] and in assay [9] was 0.07 in each case.

For `C=C1/C(=C/C=C2\CCC[C@]3(C)[C@@H]([C@@H](C)CCCC(C)(C)O)CC[C@@H]23)C[C@@H](O)C(=C)[C@@H]1O`, the Activity in [10] was found to be 0 mg/dL; in [3], 0.6 mg/dL; in assay [5], 4 mg/dL; in assay [13], 1.2 mg/dL. For the same molecule, the Ratio Ki in [6] turned out to be 1.1. The Ratio is 4.5 in assay [1], 0.9 in [11], 2.9 in assay [4] and 2.6 in [14]. Moreover, the result in assay [2] was Active. Moreover, the “Ratio ED50” value in [8] came out at 20; in assay [9] it was 5.

With `C=C1/C(=C/C=C2\CCC[C@]3(C)[C@@H]([C@H](C)CCCC(C)(C)O)CC[C@@H]23)C[C@@H](O)C(=C)[C@@H]1O`, the Activity in assay [10] was 0.3 mg/dL; in assay [15], 2.2 mg/dL; in [7], 2.2 mg/dL; in assay [3], 0.5 mg/dL; in assay [5], 1.3 mg/dL. Besides, the Ratio Ki in [6] came to 2.5. In addition, the Ratio was determined as 1.2 in [1]; 2.3 in assay [11]; 2.1 in assay [4]; 3.2 in assay [12]; 3 in assay [16]. Moreover, the entries for the “Ratio ED50” value in assay [8] and in [9] were 0.4 and 1, respectively.

For `C=C1/C(=C\C=C2/CCC[C@]3(C)[C@@H]([C@@H](C)CCCC(C)(C)O)CC[C@@H]23)C[C@@H](O)C(=C)[C@@H]1O`, the Activity in assay [10] was determined as 1.1 mg/dL; in assay [7] it was 6 mg/dL; in [3] it was 2.8 mg/dL; in assay [5] it was 5.9 mg/dL; in assay [17] it was 0.7 mg/dL; in [13], 3.4 mg/dL. Besides, the Ratio Ki in [6] worked out at 1.1. Besides, the Ratio in [1] is given as 9.3; in [11], 5; in assay [4] it was 5.4; in [12], 7.3; in assay [14] it was 5; in assay [18], 3. Besides, the result in assay [2] was Active. The “Ratio ED50” value turned out to be 29 in [8] and 10 in assay [9].

(Values after ChEMBL document CHEMBL3745687, “Synthesis and Biological Activity of 2-Methylene Analogues of Calcitriol and Related Compounds” (2015).)
